In ChEMBL document CHEMBL1128580, “Synthesis and antibacterial activity of some novel 1-substituted 1,4-dihydro-4-oxo-7-pyridinyl-3-quinolinecarboxylic acids. Potent antistaphylococcal agents” (1995):
In brackets after ≈: the same amount, converted by molar mass.

What was measured:
Type in all cases: functional
Bacteroides fragilis = test: Minimum Inhibitory concentration measured against Bacteroides fragilis ATCC 25285
Procedure, shortened: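 Anaerobic broth microdilution. Grown in brain heart infusion broth with 5 µg/mL hemin and 0.5 µg/mL vitamin K for 48 h at 37 °C under 5% CO₂, 10% H₂, 85% N₂. Adjusted to absorbance 0.1 at 650 nm and diluted 1:10. Final 10⁵ cells/mL; plates incubated anaerobically for 48 h at 37 °C.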

Escherichia coli = test: Minimum Inhibitory concentration measured against Escherichia coli ATCC 1-25922
Procedure, shortened: (§1)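 Broth microdilution on cultures kept as frozen stock, grown in Mueller Hinton II medium for 18–24 h at 37 °C. Suspension adjusted to absorbance 0.1 at 650 nm and diluted 1:10 in medium to give the inoculum. Final density 10⁵ cells/mL; plates incubated 24 h at 37 °C.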

Enterococcus faecalis = test: Minimum Inhibitory concentration measured against Streptococcus faecalis ATCC 29212; procedure, shortened: as §1
Staphylococcus aureus = test: Minimum Inhibitory concentration measured against Staphylococcus aureus ATCC 29213; procedure, shortened: as §1
Pseudomonas aeruginosa = test: Minimum Inhibitory concentration measured against Pseudomonas aeruginosa ATCC 27853; procedure, shortened: as §1
Streptococcus pyogenes = test: Minimum Inhibitory concentration measured against Streptococcus pyogenes ATCC 6301
Procedure, shortened: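 ATCC 6301 was grown in brain heart infusion broth with 10% heat-inactivated horse serum for 18–24 h at 37 °C. Suspension brought to absorbance 0.1 at 650 nm, then diluted 1:10 in the same medium. Broth microdilution at a final 10⁵ cells/mL, incubated 24 h at 37 °C.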

SMILES | MIC (Bacteroides fragilis) [µg/mL] | MIC (Escherichia coli) [µg/mL] | MIC (Enterococcus faecalis) [µg/mL] | MIC (Staphylococcus aureus) [µg/mL] | MIC (Pseudomonas aeruginosa) [µg/mL] | MIC (Streptococcus pyogenes) [µg/mL]
Cc1cc(-c2cc3c(cc2F)c(=O)c(C(=O)O)cn3C2CC2)cc(CN(C)C)n1 | 2 (≈ 5.06 µM) | 0.06 (≈ 0.152 µM) | 0.5 (≈ 1.26 µM) | 0.06 (≈ 0.152 µM) | 8 (≈ 20.2 µM) | 0.5 (≈ 1.26 µM)
Cc1cc(-c2cc3c(cc2F)c(=O)c(C(=O)O)cn3C(C)(C)C)cc(C)n1 | 1 (≈ 2.71 µM) | 0.25 (≈ 0.679 µM) | 0.25 (≈ 0.679 µM) | 0.03 (≈ 0.0814 µM) | > 4 | 0.125 (≈ 0.339 µM)
Cc1cc(-c2cc3c(cc2F)c(=O)c(C(=O)O)cn3C2CC2)cc(C)n1 | 0.5 (≈ 1.42 µM) | 0.03 (≈ 0.0851 µM) | 0.06 (≈ 0.17 µM) | 0.008 (≈ 0.0227 µM) | 2 (≈ 5.68 µM) | 0.03 (≈ 0.0851 µM)
COCc1cc(-c2cc3c(cc2F)c(=O)c(C(=O)O)cn3C2CC2)cc(C)n1 | 1 (≈ 2.62 µM) | 0.25 (≈ 0.654 µM) | 0.125 (≈ 0.327 µM) | 0.03 (≈ 0.0785 µM) | 8 (≈ 20.9 µM) | 0.125 (≈ 0.327 µM)
Cc1cc(-c2nc3c(cc2F)c(=O)c(C(=O)O)cn3C2CC2)cc(C)n1 | 2 (≈ 5.66 µM) | 0.125 (≈ 0.354 µM) | 0.125 (≈ 0.354 µM) | 0.03 (≈ 0.0849 µM) | 8 (≈ 22.6 µM) | 0.25 (≈ 0.708 µM)
CNCc1cc(-c2cc3c(cc2F)c(=O)c(C(=O)O)cn3C2CC2)cc(C)n1 | 2 (≈ 5.24 µM) | 0.016 (≈ 0.0419 µM) | 0.2 (≈ 0.524 µM) | 0.125 (≈ 0.328 µM) | 1 (≈ 2.62 µM) | 0.25 (≈ 0.655 µM)
CNn1cc(C(=O)O)c(=O)c2cc(F)c(-c3cc(C)nc(C)c3)cc21 | > 4 | 0.25 (≈ 0.732 µM) | 0.5 (≈ 1.46 µM) | 0.06 (≈ 0.176 µM) | > 4 | 1 (≈ 2.93 µM)
Cc1cc(-c2c(F)c(F)c3c(=O)c(C(=O)O)cn(C4CC4)c3c2F)cc(C)n1 | 0.5 (≈ 1.29 µM) | 0.13 (≈ 0.335 µM) | 0.06 (≈ 0.155 µM) | 0.008 (≈ 0.0206 µM) | 8 (≈ 20.6 µM) | 0.03 (≈ 0.0773 µM)
Cc1cc(-c2cc3c(cc2F)c(=O)c(C(=O)O)cn3C2CC2)c(C)c(C)n1 | 4 (≈ 10.9 µM) | 0.125 (≈ 0.341 µM) | 0.5 (≈ 1.36 µM) | 0.06 (≈ 0.164 µM) | 8 (≈ 21.8 µM) | 0.25 (≈ 0.682 µM)
Cc1cc(-c2cc3c(cc2F)c(=O)c(C(=O)O)cn3C2CC2)cc(CO)n1 | 1 (≈ 2.71 µM) | 0.06 (≈ 0.163 µM) | 0.125 (≈ 0.339 µM) | 0.03 (≈ 0.0814 µM) | 4 (≈ 10.9 µM) | 0.06 (≈ 0.163 µM)
CCNCc1cc(-c2cc3c(cc2F)c(=O)c(C(=O)O)cn3C2CC2)cc(C)n1 | 8 (≈ 20.2 µM) | 0.06 (≈ 0.152 µM) | 2 (≈ 5.06 µM) | 0.5 (≈ 1.26 µM) | 8 (≈ 20.2 µM) | 0.5 (≈ 1.26 µM)
O=C(O)c1cn(C2CC2)c2cc(N3CCNCC3)c(F)cc2c1=O [CIPROFLOXACIN] | 2 (≈ 6.04 µM) |  | 0.5 (≈ 1.51 µM) | 0.25 (≈ 0.754 µM) |  | 0.25 (≈ 0.754 µM)
CCn1cc(C(=O)O)c(=O)c2cc(F)c(N3CCNCC3)cc21 [NORFLOXACIN] | 8 (≈ 25.1 µM) | 0.125 (≈ 0.391 µM) | 4 (≈ 12.5 µM) | 2 (≈ 6.26 µM) | 2 (≈ 6.26 µM) | 4 (≈ 12.5 µM)
Cc1cc(-c2c(F)cc3c(=O)c(C(=O)O)cn(C4CC4)c3c2F)cc(C)n1 [WIN-57294] | 0.125 (≈ 0.338 µM) | 0.06 (≈ 0.162 µM) | 0.06 (≈ 0.162 µM) | 0.008 (≈ 0.0216 µM) | 4 (≈ 10.8 µM) | 0.016 (≈ 0.0432 µM)

Further lines, results first:

MIC (Bacteroides fragilis) [µg/mL] | MIC (Escherichia coli) [µg/mL] | MIC (Enterococcus faecalis) [µg/mL] | MIC (Staphylococcus aureus) [µg/mL] | MIC (Pseudomonas aeruginosa) [µg/mL] | MIC (Streptococcus pyogenes) [µg/mL] | SMILES
> 4 | 0.25 (≈ 0.748 µM) | 0.5 (≈ 1.5 µM) | 0.06 (≈ 0.179 µM) | > 4 | 0.5 (≈ 1.5 µM) | Cc1cc(-c2ccc3c(=O)c(C(=O)O)cn(C4CC4)c3c2)cc(C)n1
1 (≈ 2.84 µM) | 0.125 (≈ 0.355 µM) | 0.25 (≈ 0.709 µM) | 0.03 (≈ 0.0851 µM) | 4 (≈ 11.4 µM) | 0.25 (≈ 0.709 µM) | CCc1cc(-c2cc3c(cc2F)c(=O)c(C(=O)O)cn3C2CC2)ccn1
1 (≈ 3.08 µM) | 0.03 (≈ 0.0925 µM) | 0.5 (≈ 1.54 µM) | 0.06 (≈ 0.185 µM) | 2 (≈ 6.17 µM) | 0.25 (≈ 0.771 µM) | O=C(O)c1cn(C2CC2)c2cc(-c3ccncc3)c(F)cc2c1=O
16 (≈ 51.2 µM) | 0.125 (≈ 0.4 µM) | 1 (≈ 3.2 µM) | 0.25 (≈ 0.801 µM) | 2 (≈ 6.4 µM) | 2 (≈ 6.4 µM) | CCn1cc(C(=O)O)c(=O)c2cc(F)c(-c3ccncc3)cc21
0.5 (≈ 1.48 µM) | 0.03 (≈ 0.0887 µM) | 0.06 (≈ 0.177 µM) | 0.016 (≈ 0.0473 µM) | 2 (≈ 5.91 µM) | 0.06 (≈ 0.177 µM) | Cc1cc(-c2cc3c(cc2F)c(=O)c(C(=O)O)cn3C2CC2)ccn1
0.5 (≈ 1.54 µM) | 0.008 (≈ 0.0247 µM) | 0.25 (≈ 0.771 µM) | 0.016 (≈ 0.0493 µM) | 1 (≈ 3.08 µM) | 0.125 (≈ 0.385 µM) | O=C(O)c1cn(C2CC2)c2cc(-c3cccnc3)c(F)cc2c1=O
 | 0.06 (≈ 0.17 µM) |  | 0.008 (≈ 0.0227 µM) |  |  | Cc1cc(-c2ccc3c(=O)c(C(=O)O)cn(C4CC4)c3c2F)cc(C)n1
2 (≈ 5.88 µM) | 0.06 (≈ 0.176 µM) | 0.25 (≈ 0.735 µM) | 0.03 (≈ 0.0881 µM) | 4 (≈ 11.8 µM) | 0.25 (≈ 0.735 µM) | CCn1cc(C(=O)O)c(=O)c2cc(F)c(-c3cc(C)nc(C)c3)cc21
4 (≈ 11.4 µM) | 0.5 (≈ 1.42 µM) | 4 (≈ 11.4 µM) | 1 (≈ 2.84 µM) | > 16 | 8 (≈ 22.7 µM) | Cc1ccc(-c2cc3c(cc2F)c(=O)c(C(=O)O)cn3C2CC2)c(C)n1
0.25 (≈ 0.739 µM) | 0.03 (≈ 0.0887 µM) | 0.25 (≈ 0.739 µM) | 0.03 (≈ 0.0887 µM) | 2 (≈ 5.91 µM) | 0.25 (≈ 0.739 µM) | Cc1ccc(-c2cc3c(cc2F)c(=O)c(C(=O)O)cn3C2CC2)cn1
1 (≈ 2.46 µM) | 0.125 (≈ 0.308 µM) | 1 (≈ 2.46 µM) | 0.125 (≈ 0.308 µM) | 4 (≈ 9.84 µM) | 1 (≈ 2.46 µM) | Cc1cc(-c2cc3c(cc2F)c(=O)c(C(=O)O)cn3-c2ccc(F)cc2)cc(C)n1
0.25 (≈ 0.739 µM) | 0.06 (≈ 0.177 µM) | 0.125 (≈ 0.369 µM) | 0.016 (≈ 0.0473 µM) | 2 (≈ 5.91 µM) | 0.06 (≈ 0.177 µM) | Cc1cncc(-c2cc3c(cc2F)c(=O)c(C(=O)O)cn3C2CC2)c1
16 (≈ 49.6 µM) | 0.25 (≈ 0.776 µM) | 1 (≈ 3.1 µM) | 0.25 (≈ 0.776 µM) | 2 (≈ 6.2 µM) | 32 (≈ 99.3 µM) | CCn1cc(C(=O)O)c(=O)c2ccc(-c3cc(C)nc(C)c3)cc21 [DIMETHYLROSOXACIN]
8 (≈ 27.2 µM) | 0.125 (≈ 0.425 µM) | 16 (≈ 54.4 µM) | 0.5 (≈ 1.7 µM) | 16 (≈ 54.4 µM) | 16 (≈ 54.4 µM) | CCn1cc(C(=O)O)c(=O)c2ccc(-c3ccncc3)cc21 [ROSOXACIN]
